Test [1] relates to Rattus norvegicus. Nature of the test: Antagonist effect to pressor response of 0.3 ug/kg of norepinephrine intravenously in rats at the dose 32 uM/kg. In kind it is functional. In outline:
(§1)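 Male Sprague-Dawley rats, 300–350 g, anesthetized with pentobarbital sodium 40 mg/kg ip, trachea cannulated for ventilation. Drugs dissolved in 0.9% saline and injected into a cannulated external jugular vein. Poorly soluble material was given in polyethylene glycol/ethanol/water 20:10:70. n = 3 per determination.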

For test [2], the system named is Rattus norvegicus. Nature of the test: Decrease in mean arterial blood pressure in response to intravenous administration at 16 uM/kg of the compound. In kind it is functional, Artery. The procedure, abridged: as §1
Test [3] relates to Rattus norvegicus. Nature of the test: Decrease in mean arterial blood pressure in response to intravenous administration at 2 uM/kg of the compound. In kind it is functional, Artery. The procedure, abridged:
as §1

In test [4] the test system is Rattus norvegicus. Briefly: Decrease in mean arterial blood pressure in response to intravenous administration at 32 uM/kg of the compound. The format is functional, Artery. In outline:
as §1

Test [5] concerns Rattus norvegicus. Nature of the test: Decrease in mean arterial blood pressure in response to intravenous administration at 4 uM/kg of the compound. The format is functional, Artery. The procedure, abridged:
as §1

The test system of test [6] is Rattus norvegicus. Briefly: Decrease in mean arterial blood pressure in response to intravenous administration at 64 uM/kg of the compound. In kind it is functional, Artery. In outline: as §1
Test [7] deals with Rattus norvegicus. Briefly: Decrease in mean arterial blood pressure in response to intravenous administration at 8 uM/kg of the compound. The format is functional, Artery. The procedure, abridged: as §1
Test [8] has as its system Rattus norvegicus. Nature of the test: Antagonist effect to pressor response of 0.3 ug/kg of norepinephrine intravenously in rats at the dose 32 uM/kg. In kind it is functional. In outline:
as §1

The subject of test [9] is Rattus norvegicus. Nature of the test: Decrease in mean arterial blood pressure in response to intravenous administration at 64 uM/kg of the compound. In kind it is functional, Artery. In outline:
as §1

The subject of test [10] is Rattus norvegicus. Nature of the test: decrease in mean arterial blood pressure in response to intravenous administration at 16 uM/kg of the compound. In kind it is functional. In outline: as §1
Test [11] relates to Rattus norvegicus. Briefly: Decrease in mean arterial blood pressure in response to intravenous administration at 32 uM/kg of the compound. The format is functional, Artery. The procedure, abridged: as §1
The subject of test [12] is Rattus norvegicus. Nature of the test: Decrease in mean arterial blood pressure in response to intravenous administration at 16 uM/kg of the compound. The format is functional, Artery. In outline: as §1

In turn, `CNC1=Nc2ccccc2CN1` registered a Block with Rattus norvegicus [1] of 37.8%. The “Decrease in blood pressure” value with Rattus norvegicus [2] came to 19.7%; in the test with Rattus norvegicus [3], 4.67%; with Rattus norvegicus [4] it was 25%; in the test on Rattus norvegicus [5], 7.7%; with Rattus norvegicus [6], 33.3%; with Rattus norvegicus [7], 12.7%.

In the test on Rattus norvegicus [8], `NC1=Nc2ccccc2CN1` had a Block of 49.3%. Further, the “Decrease in blood pressure” value in the test on Rattus norvegicus [3] was 6.76%; in the test with Rattus norvegicus [5] it was 12%; in the test on Rattus norvegicus [9], 23.3%; in the test on Rattus norvegicus [7] it was 13.3%; with Rattus norvegicus [10], 15%; in the test on Rattus norvegicus [11], 17.7%.

The compound `CN(C)C1=Nc2ccccc2CN1` displayed a Block in the test with Rattus norvegicus [8] of 10%. In addition, the “Decrease in blood pressure” value in the test on Rattus norvegicus [3] worked out at 0%; with Rattus norvegicus [5], 0%; with Rattus norvegicus [6], 24.7%; with Rattus norvegicus [7] it was 5.67%; in the test with Rattus norvegicus [12] it was 7.3%; with Rattus norvegicus [11], 12.3%.

For the compound `Cc1ccc(N(CC2=NCCN2)c2cccc(O)c2)cc1` [PHENTOLAMINE], the Block with Rattus norvegicus [8] was found to be 66.2%.

`CCCN(CCC)C1=NCc2ccccc2N1`: the “Decrease in blood pressure” value is 30.9% in the test with Rattus norvegicus [2]; 3.2% in the test with Rattus norvegicus [3]; 40% with Rattus norvegicus [4]; 7.6% with Rattus norvegicus [5]; 11.5% with Rattus norvegicus [7].

The record behind these values is ChEMBL document CHEMBL1121579, “Synthesis and adrenergic blocking effects of 2-(alkylamino)-3,4-dihydroquinazolines” (1980).
